Source: ChEMBL document CHEMBL1122823, “Synthesis and receptor-binding affinity of fluorotamoxifen, a possible estrogen-receptor imaging agent” (J Med Chem, 1985)
Values joined by “and” are separate entries in the source; they are usually repeats but may differ in a detail not shown here. Equal values may be shown once. Each block holds one compound with its values, some of them ahead of it.

Legend:
[1] = target: T1, Estrogen receptor (Rattus norvegicus) (UniProt P06211+Q62986); assay: Uterotrophic effect in rats uterine at 50 ug/day dose; assay type: functional, tissue-based; conditions: Uterus
[2] = target: T1, Estrogen receptor (Rattus norvegicus)
[3] = target: T1, Estrogen receptor (Rattus norvegicus); assay: Percent uterotrophic effect at 50 ug/day dose compared to estradiol; assay type: functional
[4] = Dissociation constant was evaluated; assay type: physicochemical
Summary of the method: (§1)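 Rat uterine cytosol from 19-day-old immature Sabra rats, homogenized at 0 °C in TEG buffer (pH 7.4, 10% glycerol, 0.01 M DTT) and spun to 105000g, diluted to 2 uteri/mL. […] Free ligand removed with 2.5% dextran-coated charcoal. Nonspecific binding taken with 10000-fold excess. KA = KL·A50/([L*]+KL), with free [L*] 10 nM.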

[5] = target: T1, Estrogen receptor (Rattus norvegicus); conditions: Uterus
[6] = target: T1, Estrogen receptor (Rattus norvegicus); assay: Uterotrophic effect in rats uterine at 500 ug/day dose; assay type: functional, tissue-based; conditions: Uterus
[7] = target: T1, Estrogen receptor (Rattus norvegicus); assay: Percent uterotrophic effect at 500 ug/day dose compared to estradiol; assay type: functional
[8] = target: T1, Estrogen receptor (Rattus norvegicus); assay: Uterotrophic effect in rats uterine at 100 ug/day dose; assay type: functional, tissue-based; conditions: Uterus
[9] = target: T1, Estrogen receptor (Rattus norvegicus); assay: Uterotrophic effect in rats uterine at 100 ug/day dose in the presence of 0.05 ug hexestrol; assay type: functional, tissue-based; conditions: Uterus
[10] = target: T1, Estrogen receptor (Rattus norvegicus); assay: Uterotrophic effect in rats uterine at 1 ug/day dose in the presence of 0.08 ug estradiol; assay type: functional, tissue-based; conditions: Uterus
[11] = target: T1, Estrogen receptor (Rattus norvegicus); assay: Uterotrophic effect in rats uterine at 100 ug/day dose in the presence of 10 ug estradiol; assay type: functional, tissue-based; conditions: Uterus
[12] = target: T1, Estrogen receptor (Rattus norvegicus); assay: Uterotrophic effect in rats uterine at 500 ug/day dose in the presence of 10 ug estradiol; assay type: functional, tissue-based; conditions: Uterus
[13] = target: T1, Estrogen receptor (Rattus norvegicus); conditions: Uterus; remark: listed apart in the source
[14] = target: T1, Estrogen receptor (Rattus norvegicus); assay: Uterotrophic effect in rats uterine at 500 ug/day dose in the presence of 0.2 ug estradiol; assay type: functional, tissue-based; conditions: Uterus
[15] = target: T1, Estrogen receptor (Rattus norvegicus); assay: Uterotrophic effect in rats uterine at 10 ug/day dose in the presence of 0.08 ug estradiol; assay type: functional, tissue-based; conditions: Uterus
[16] = target: T1, Estrogen receptor (Rattus norvegicus); assay: Uterotrophic effect in rats uterine at 500 ug/day dose in the presence of 0.10 ug estradiol; assay type: functional, tissue-based; conditions: Uterus
[17] = target: T1, Estrogen receptor (Rattus norvegicus); assay: Uterotrophic effect in rats uterine at 100 ug/day dose in the presence of 0.20 ug estradiol; assay type: functional, tissue-based; conditions: Uterus
[18] = target: T1, Estrogen receptor (Rattus norvegicus); assay: Uterotrophic effect in rats uterine at 500 ug/day dose in the presence of 0.08 ug estradiol; assay type: functional, tissue-based; conditions: Uterus
[19] = Dissociation constant was evaluated.; assay type: functional; summary of the method: as §1
[20] = target: T1, Estrogen receptor (Rattus norvegicus); assay: Uterotrophic effect in rats at 10 ug/day dose; assay type: functional, tissue-based; conditions: Uterus
[21] = target: T1, Estrogen receptor (Rattus norvegicus); assay: Percent uterotrophic effect at 10 ug/day dose compared to estradiol; assay type: functional
[22] = target: T1, Estrogen receptor (Rattus norvegicus); assay: Uterotrophic effect in rats uterine at 1000 ug/day dose; assay type: functional, tissue-based; conditions: Uterus
[23] = target: T1, Estrogen receptor (Rattus norvegicus); assay: Uterotrophic effect in rats uterine at 1000 ug/day dose in the presence of 0.16 ug estradiol; assay type: functional, tissue-based; conditions: Uterus
[24] = target: T1, Estrogen receptor (Rattus norvegicus); assay: Uterotrophic effect in rats uterine at 100 ug/day dose in the presence of 0.5 ug hexestrol; assay type: functional, tissue-based; conditions: Uterus
[25] = target: T1, Estrogen receptor (Rattus norvegicus); assay: Uterotrophic effect in rats uterine at 10 ug/day dose in the presence of 0.16 ug estradiol; assay type: functional, tissue-based; conditions: Uterus
[26] = target: T1, Estrogen receptor (Rattus norvegicus); assay: Percent uterotrophic effect at 100 ug/day dose compared to estradiol; assay type: functional
[27] = target: T1, Estrogen receptor (Rattus norvegicus); assay: Uterotrophic effect in rats uterine at 10 ug/day dose; assay type: functional, tissue-based; conditions: Uterus
[28] = target: T1, Estrogen receptor (Rattus norvegicus); assay: Uterotrophic effect in rats uterine at 100 ug/day dose in the presence of 0.1 ug estradiol; assay type: functional, tissue-based; conditions: Uterus
[29] = target: T1, Estrogen receptor (Rattus norvegicus); assay: Uterotrophic effect in rats uterine at 0.03 ug/day dose; assay type: functional, tissue-based; conditions: Uterus
[30] = target: T1, Estrogen receptor (Rattus norvegicus); assay: Uterotrophic effect in rats at 0.1 ug/day dose; assay type: functional, tissue-based; conditions: Uterus
[31] = target: T1, Estrogen receptor (Rattus norvegicus); conditions: Uterus; remark: listed apart in the source
[32] = target: T1, Estrogen receptor (Rattus norvegicus); assay: Uterotrophic effect in rats uterine at 0.01 ug/day dose; assay type: functional, tissue-based; conditions: Uterus
[33] = target: T1, Estrogen receptor (Rattus norvegicus); assay: Percent uterotrophic effect at 0.1 ug/day dose compared to estradiol; assay type: functional
[34] = target: T1, Estrogen receptor (Rattus norvegicus); assay: Uterotrophic effect in rats uterine at 0.3 ug/day dose; assay type: functional, tissue-based; conditions: Uterus

SMILES: CC/C(=C(/c1ccc(O)cc1)c1ccc(NC(C)=O)cc1)c1ccccc1
Max uterine weight [1]: 65.8 mg | A50 [2]: 1200 nM | Effect [3]: 98%

SMILES: CC/C(=C(/CC)c1ccc(O)cc1)c1ccc(O)cc1 [DIETHYLSTILBESTROL]
KA [4]: 400 pM

SMILES: CC/C(=C(\c1ccc(N)cc1)c1ccc(OCCN(C)C)cc1)c1ccccc1
Uterine weight [5]: 44 | A50 [2]: 20 nM | Max uterine weight [6]: 54 mg | Uterine weight [6]: 54 | Effect [7]: 76% | Uterine weight [8]: 50.3 | Uterine weight [9]: 46 and 70.3 | Uterine weight [10]: 58.2 | Uterine weight [11]: 57.1 | Uterine weight [12]: 67.2 | Uterine weight [13]: 29.6 | Uterine weight [14]: 62 | Uterine weight [15]: 54.8 | Uterine weight [16]: 46 | Uterine weight [17]: 43 | Uterine weight [18]: 56.5

SMILES: CC/C(=C(/c1ccc(O)cc1)c1ccc(F)cc1)c1ccccc1
A50 [2]: 670 nM | KA [19]: 63 nM | Max uterine weight [20]: 97 mg | Effect [21]: 140%

SMILES: CC/C(=C(\c1ccc(NC(C)=O)cc1)c1ccc(ON(C)C)cc1)c1ccccc1
Max uterine weight [1]: 41.8 mg | Effect [3]: 60%

The remaining lines, values ahead:

Uterine weight [22]: 85.7 | A50 [2]: 5000 nM | Uterine weight [23]: 76.9 | Max uterine weight [8]: 76.4 mg | Uterine weight [8]: 76.4 | Uterine weight [24]: 71.2 | Uterine weight [9]: 70.4 | Uterine weight [25]: 72.2 | Uterine weight [11]: 80.3 | Effect [26]: 108% | Uterine weight [27]: 68.9 | Uterine weight [28]: 74 | Uterine weight [17]: 73.8
SMILES: CC/C(=C(\c1ccc(F)cc1)c1ccc(OCCN(C)C)cc1)c1ccccc1

Uterine weight [5]: 97.3 | Uterine weight [29]: 62.6 | Max uterine weight [30]: 62.6 mg | Uterine weight [13]: 90.2 | Uterine weight [31]: 86.8 | Uterine weight [32]: 29.3 | Effect [33]: 143% | Uterine weight [34]: 94.5
SMILES: CC[C@H](c1ccc(O)cc1)[C@@H](CC)c1ccc(O)cc1
